Source: ChEMBL document CHEMBL1772947, “Discovery and optimization of a novel, selective and brain penetrant M1 positive allosteric modulator (PAM): the development of ML169, an MLPCN probe” (Bioorg Med Chem Lett, 2011)
Calls of active or inactive are those of the source. The calls are words filed in the database; no cut-off is given here.

Tests used:
[1] = biological target: T1, Muscarinic acetylcholine receptor M1 (Rattus norvegicus) (UniProt P08482); test: Allosteric modulation at rat M1 receptor expressed in CHO cells by calcium mobilization assay relative to acetylcholine; format: functional, cell-based; set-up: concentration or dose not given beside the values
T1 sequence (whole entry): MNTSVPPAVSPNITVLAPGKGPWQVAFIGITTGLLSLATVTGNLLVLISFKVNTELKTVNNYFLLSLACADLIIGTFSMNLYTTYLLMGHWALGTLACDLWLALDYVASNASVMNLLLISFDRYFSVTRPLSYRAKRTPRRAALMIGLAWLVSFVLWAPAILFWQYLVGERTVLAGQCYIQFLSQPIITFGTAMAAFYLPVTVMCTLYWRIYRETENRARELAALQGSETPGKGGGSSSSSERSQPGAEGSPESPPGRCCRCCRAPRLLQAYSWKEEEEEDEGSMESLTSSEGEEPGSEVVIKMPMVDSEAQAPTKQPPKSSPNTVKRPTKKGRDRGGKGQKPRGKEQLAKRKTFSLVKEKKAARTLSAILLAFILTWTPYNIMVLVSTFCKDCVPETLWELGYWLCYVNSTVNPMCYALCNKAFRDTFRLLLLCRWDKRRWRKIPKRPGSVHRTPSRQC

[2] = biological target: T1, Muscarinic acetylcholine receptor M1 (Rattus norvegicus); test: Agonist activity at rat M1 receptor expressed in CHO cells assessed as leftward shift in Ach response at 30 uM by calcium mobilization assay; format: functional, cell-based
[3] = biological target: T2, Muscarinic acetylcholine receptor M1 (Rattus norvegicus, UniProt P08482); test: Allosteric modulation at rat M1 receptor expressed in CHO cells by calcium mobilization assay; format: functional, cell-based
T2 sequence (P08482 whole entry): T1 sequence (whole entry)

[4] = biological target: T3, Muscarinic acetylcholine receptor M2 (Homo sapiens, UniProt P08172); test: Agonist activity at M2 receptor; format: functional
T3 sequence (P08172 whole entry): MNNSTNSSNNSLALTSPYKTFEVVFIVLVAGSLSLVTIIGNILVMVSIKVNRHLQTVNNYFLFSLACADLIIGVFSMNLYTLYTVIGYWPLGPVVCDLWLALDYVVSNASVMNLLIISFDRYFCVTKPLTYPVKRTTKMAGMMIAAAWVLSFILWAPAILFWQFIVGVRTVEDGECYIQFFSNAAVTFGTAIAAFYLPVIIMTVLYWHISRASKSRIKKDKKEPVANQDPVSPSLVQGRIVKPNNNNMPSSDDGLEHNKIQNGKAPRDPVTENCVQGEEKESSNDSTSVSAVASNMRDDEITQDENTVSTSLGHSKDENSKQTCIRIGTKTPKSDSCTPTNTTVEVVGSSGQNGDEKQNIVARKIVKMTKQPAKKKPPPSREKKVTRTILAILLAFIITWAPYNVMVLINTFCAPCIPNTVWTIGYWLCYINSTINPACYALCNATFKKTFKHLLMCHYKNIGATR

[5] = biological target: T4, Muscarinic acetylcholine receptor M4 (Homo sapiens, UniProt P08173); test: Agonist activity at M4 receptor; format: functional
T4 sequence (P08173 whole entry): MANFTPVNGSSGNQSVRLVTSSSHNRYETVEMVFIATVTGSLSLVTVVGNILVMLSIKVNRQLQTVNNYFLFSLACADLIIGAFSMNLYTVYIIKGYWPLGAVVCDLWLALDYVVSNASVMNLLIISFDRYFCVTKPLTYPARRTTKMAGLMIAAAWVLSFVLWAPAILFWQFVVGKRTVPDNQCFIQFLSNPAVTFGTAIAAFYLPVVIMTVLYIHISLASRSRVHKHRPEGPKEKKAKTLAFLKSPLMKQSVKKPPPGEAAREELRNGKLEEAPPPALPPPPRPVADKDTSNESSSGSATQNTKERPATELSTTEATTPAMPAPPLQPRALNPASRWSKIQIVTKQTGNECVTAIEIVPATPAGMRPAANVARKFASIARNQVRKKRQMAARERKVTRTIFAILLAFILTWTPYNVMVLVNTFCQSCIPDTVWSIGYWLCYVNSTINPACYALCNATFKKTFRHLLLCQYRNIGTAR

[6] = biological target: T5, Muscarinic acetylcholine receptor M5 (Homo sapiens, UniProt P08912); test: Agonist activity at M5 receptor; format: functional
T5 sequence (P08912 whole entry): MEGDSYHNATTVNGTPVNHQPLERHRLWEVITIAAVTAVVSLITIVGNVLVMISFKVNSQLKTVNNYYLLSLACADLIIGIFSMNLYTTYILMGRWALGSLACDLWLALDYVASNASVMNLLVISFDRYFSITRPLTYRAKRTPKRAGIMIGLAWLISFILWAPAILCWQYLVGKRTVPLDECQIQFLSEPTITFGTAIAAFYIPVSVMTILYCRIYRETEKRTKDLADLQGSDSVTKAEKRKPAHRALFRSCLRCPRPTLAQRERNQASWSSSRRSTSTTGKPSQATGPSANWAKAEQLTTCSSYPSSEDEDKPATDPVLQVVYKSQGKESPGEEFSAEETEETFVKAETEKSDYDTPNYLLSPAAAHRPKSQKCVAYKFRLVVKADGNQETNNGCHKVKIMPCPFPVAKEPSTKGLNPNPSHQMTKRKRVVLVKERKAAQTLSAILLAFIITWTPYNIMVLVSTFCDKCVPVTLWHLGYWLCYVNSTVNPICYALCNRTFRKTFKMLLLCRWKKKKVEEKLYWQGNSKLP

[7] = biological target: T6, Muscarinic acetylcholine receptor M3 (Homo sapiens, UniProt P20309); test: Agonist activity at M3 receptor; format: functional
Target sequence in this assay (P20309 whole entry): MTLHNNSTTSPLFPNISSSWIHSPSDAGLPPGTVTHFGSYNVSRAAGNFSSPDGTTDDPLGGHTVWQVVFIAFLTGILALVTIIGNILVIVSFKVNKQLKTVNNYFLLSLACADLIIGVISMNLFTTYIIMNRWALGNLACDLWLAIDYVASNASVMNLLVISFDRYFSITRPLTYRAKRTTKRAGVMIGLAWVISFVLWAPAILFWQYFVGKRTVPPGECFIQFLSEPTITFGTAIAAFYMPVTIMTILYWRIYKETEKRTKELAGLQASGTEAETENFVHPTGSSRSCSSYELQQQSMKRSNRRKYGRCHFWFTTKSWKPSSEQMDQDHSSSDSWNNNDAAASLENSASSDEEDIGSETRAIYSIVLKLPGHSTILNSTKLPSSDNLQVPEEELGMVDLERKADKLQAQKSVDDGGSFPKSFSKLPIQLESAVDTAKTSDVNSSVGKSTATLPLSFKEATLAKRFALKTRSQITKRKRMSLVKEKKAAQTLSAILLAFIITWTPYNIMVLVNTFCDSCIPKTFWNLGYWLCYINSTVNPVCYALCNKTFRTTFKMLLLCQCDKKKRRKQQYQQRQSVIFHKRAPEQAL

[8] = biological target: Sodium-dependent dopamine transporter (Homo sapiens) (UniProt Q01959); test: Binding affinity to DAT at 10 uM by radioligand binding assay
Sequence of Sodium-dependent dopamine transporter (Homo sapiens) (Q01959 whole entry): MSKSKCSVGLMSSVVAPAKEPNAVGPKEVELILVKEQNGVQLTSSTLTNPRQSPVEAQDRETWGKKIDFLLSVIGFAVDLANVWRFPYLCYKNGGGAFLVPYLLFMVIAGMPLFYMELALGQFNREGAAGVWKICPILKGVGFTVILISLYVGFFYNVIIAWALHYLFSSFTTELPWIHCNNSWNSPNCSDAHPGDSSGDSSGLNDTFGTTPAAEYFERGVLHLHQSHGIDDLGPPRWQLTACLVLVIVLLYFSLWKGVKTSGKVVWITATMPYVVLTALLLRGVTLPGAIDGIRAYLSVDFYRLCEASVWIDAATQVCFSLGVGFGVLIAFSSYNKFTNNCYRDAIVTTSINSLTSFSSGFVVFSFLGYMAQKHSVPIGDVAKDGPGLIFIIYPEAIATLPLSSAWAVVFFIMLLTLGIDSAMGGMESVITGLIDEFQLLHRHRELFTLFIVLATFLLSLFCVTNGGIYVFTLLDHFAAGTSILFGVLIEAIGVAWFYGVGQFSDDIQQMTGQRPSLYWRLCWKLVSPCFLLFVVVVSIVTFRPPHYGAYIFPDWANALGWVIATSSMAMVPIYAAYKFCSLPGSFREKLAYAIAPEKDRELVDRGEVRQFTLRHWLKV
Outline: (§1)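 Radioligand binding panel of 68 GPCRs, ion channels and transporters (Lead Profile screen, run externally), compound tested at 10 μM; read-out as percent activity at each target.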

[9] = biological target: T7, Muscarinic acetylcholine receptor M2 (Homo sapiens) (UniProt P08172); test: Orthosteric binding affinity to M2 receptor at 10 uM by radioligand binding assay; outline: as §1
T7 sequence (whole entry): T3 sequence (P08172 whole entry)

[10] = biological target: T8, Muscarinic acetylcholine receptor M4 (Homo sapiens) (UniProt P08173); test: Orthosteric binding affinity to M4 receptor at 10 uM by radioligand binding assay; outline: as §1
T8 sequence (whole entry): T4 sequence (P08173 whole entry)

[11] = biological target: T9, Muscarinic acetylcholine receptor M5 (Homo sapiens) (UniProt P08912); test: Orthosteric binding affinity to M5 receptor at 10 uM by radioligand binding assay; outline: as §1
T9 sequence (whole entry): T5 sequence (P08912 whole entry)

[12] = Binding affinity to Sodium channel site 2 at 10 uM by radioligand binding assay; outline: as §1
[13] = biological target: T1, Muscarinic acetylcholine receptor M1 (Rattus norvegicus); test: Orthosteric binding affinity to rat M1 receptor at 10 uM by radioligand binding assay; outline: as §1
[14] = Ratio of AUC in brain to plasma in rat at 10 mg/kg, ip after 1 hr; format: ADME, organism-based; set-up: dose 10 mg/kg, route intraperitoneal; settings: brain and plasma
[15] = biological target: T6, Muscarinic acetylcholine receptor M3; test: Orthosteric binding affinity to M3 receptor at 10 uM by radioligand binding assay; outline: as §1
Target sequence in this assay (P20309 whole entry, looked up): as the sequence (P20309 whole entry) above

SMILES	Activity [1] [%]	EC50 [3] [µM]	also measured
Cc1cc(NC(=O)CS(=O)(=O)c2cn(Cc3cccc(-c4cn[nH]c4)c3)c3cc(F)cc(F)c23)no1	102		fold change (FC) [2]: 98
Cc1cc(NC(=O)CS(=O)(=O)c2cn(Cc3cccc(-c4cn[nH]c4)c3F)c3ccccc23)no1	103	4.4	
Cc1cc(NC(=O)CS(=O)(=O)c2cn(Cc3ccc(F)cc3F)c3ccccc23)no1		> 10	
Cc1cc(NC(=O)CS(=O)(=O)c2cn(Cc3cccc(-c4ccc(N5CCNCC5)nc4)c3)c3ccccc23)no1		> 10	
Cc1cc(NC(=O)CS(=O)(=O)c2cn(Cc3cc(Br)ccc3F)c3ccccc23)no1	84		Activity [8]: 83%; Activity [9]: inactive; Activity [10]: inactive; Activity [11]: inactive; fold change (FC) [2]: 49; Activity [12]: 83%; Activity [13]: inactive; Kp at 1 h [14]: 0.32; Activity [15]: inactive
Cc1cc(NC(=O)CS(=O)(=O)c2cn(Cc3cc(-c4cn[nH]c4)ccc3F)c3ccccc23)no1	96	3.07	
Cc1cc(NC(=O)CS(=O)(=O)c2cn(Cc3cc(Br)cc(Br)c3)c3ccccc23)no1		> 10	
Cc1cc(NC(=O)CS(=O)(=O)c2cn(Cc3ccc(OC(F)(F)F)cc3)c3ccccc23)no1		> 10	
Cc1cc(NC(=O)CS(=O)(=O)c2cn(Cc3cccc(-c4ccc(N5CCCC5)nc4)c3)c3ccccc23)no1		> 10	
Cc1cc(NC(=O)CS(=O)(=O)c2cn(Cc3cccc(Br)c3F)c3ccccc23)no1		> 10	
Cc1cc(NC(=O)CS(=O)(=O)c2cn(Cc3cccc(Br)c3)c3cc(F)cc(F)c23)no1	103		
Cc1cc(NC(=O)CS(=O)(=O)c2cn(Cc3cccc(-c4ccccc4)c3)c3ccccc23)no1		> 10	
Cn1cc(-c2ccc(CN3C(=O)C(=O)c4ccccc43)c(F)c2)cn1			Kp at 1 h [14]: 0.1
Cc1cc(NC(=O)CS(=O)(=O)c2cn(Cc3cccc(Cl)c3F)c3ccccc23)no1	56		
Cc1cc(NC(=O)CS(=O)(=O)c2cn(Cc3ccc(C(F)(F)F)cc3)c3ccccc23)no1		> 10	
CCC(C)n1cc(-c2cccc(Cn3cc(S(=O)(=O)CC(=O)Nc4cc(C)on4)c4ccccc43)c2)cn1 (configuration not stated)		> 10	
Cc1cc(NC(=O)CS(=O)(=O)c2cn(Cc3cccc(-c4ccc(Cl)nc4)c3)c3ccccc23)no1		> 10	
Cc1cc(NC(=O)CS(=O)(=O)c2cn(Cc3ccc(F)c(-c4cn[nH]c4)c3)c3ccccc23)no1		> 10	
COc1ccccc1Cn1cc(S(=O)(=O)CC(=O)Nc2cc(C)on2)c2ccccc21		> 10	
Cc1cc(NC(=O)CS(=O)(=O)c2cn(Cc3cccc(-c4ccc(N5CCOCC5)nc4)c3)c3ccccc23)no1		> 10	
Cc1cc(NC(=O)CS(=O)(=O)c2cn(Cc3ccc(F)cc3Br)c3ccccc23)no1		> 10	

Second part, led by results:

Activity [1] [%]	EC50 [3] [µM]	SMILES	also measured
	> 10	Cc1cc(NC(=O)CS(=O)(=O)c2cn(Cc3cccc(C(F)(F)F)c3)c3ccccc23)no1	
	9.71	Cc1cc(NC(=O)CS(=O)(=O)c2cn(Cc3ccccc3Cl)c3ccccc23)no1	EC50 [4]: > 30 µM; EC50 [5]: > 30 µM; EC50 [6]: > 30 µM; EC50 [7]: > 30 µM
	> 10	Cc1cc(NC(=O)CS(=O)(=O)c2cn(Cc3ccc(Cl)cc3)c3ccccc23)no1	
	> 10	Cc1cc(NC(=O)CS(=O)(=O)c2cn(Cc3ccc(F)c(Br)c3)c3ccccc23)no1	
91		Cc1cc(NC(=O)CS(=O)(=O)c2cn(Cc3cccc(Br)c3)c3ccccc23)no1	
96		Cc1cc(NC(=O)CS(=O)(=O)c2cn(Cc3cccc(Cl)c3)c3ccccc23)no1	
	> 10	Cc1cc(NC(=O)CS(=O)(=O)c2cn(Cc3ccc(Cl)c(Cl)c3)c3ccccc23)no1	
102	3.21	Cc1cc(NC(=O)CS(=O)(=O)c2cn(Cc3cccc(-c4cnn(C)c4)c3)c3ccccc23)no1	
	> 10	COc1ccc(Cn2cc(S(=O)(=O)CC(=O)Nc3cc(C)on3)c3ccccc32)cc1	
	> 10	Cc1cc(NC(=O)CS(=O)(=O)c2cn(Cc3ccccc3F)c3ccccc23)no1	
	> 10	Cc1cc(NC(=O)CS(=O)(=O)c2cn(Cc3ccc(F)c(Cl)c3)c3ccccc23)no1	
90		Cc1cc(NC(=O)CS(=O)(=O)c2cn(Cc3cccc(-c4cn[nH]c4)c3)c3ccccc23)no1	
79		COc1cccc(Cn2cc(S(=O)(=O)CC(=O)Nc3cc(C)on3)c3ccccc32)c1	
	> 10	Cc1cc(NC(=O)CS(=O)(=O)c2cn(Cc3cccc(C#N)c3)c3ccccc23)no1	
